This note sets out measurements from PubChem BioAssay AID1257 (The Scripps Research Institute Molecular Screening Center, 2008).

SMILES strings stand for the structures. The list shows a part of the results. Values without a mark were called inactive. Active and inactive are the calls of the source.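 How the source made its calls: active means mean inhibition of triplicate wells above the hit cutoff set in the primary screen (cut at about 17% in these data); inactive means the rest.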

Sequence of Neuropeptide Y receptor type 2 (Homo sapiens) (P49146 whole entry, looked up): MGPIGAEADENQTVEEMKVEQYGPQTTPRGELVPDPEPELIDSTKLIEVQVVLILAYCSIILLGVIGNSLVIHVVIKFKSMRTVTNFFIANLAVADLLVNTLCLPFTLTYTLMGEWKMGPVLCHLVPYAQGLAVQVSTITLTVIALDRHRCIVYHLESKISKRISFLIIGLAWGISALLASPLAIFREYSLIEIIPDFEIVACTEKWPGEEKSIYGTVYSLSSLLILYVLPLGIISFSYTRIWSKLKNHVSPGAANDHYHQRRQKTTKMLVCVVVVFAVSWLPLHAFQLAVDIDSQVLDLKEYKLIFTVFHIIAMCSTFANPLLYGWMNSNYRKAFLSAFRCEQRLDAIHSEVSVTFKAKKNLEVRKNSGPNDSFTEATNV

In the test the target is Neuropeptide Y receptor type 2 (Homo sapiens) (UniProt P49146). The experiment in a line: blockers of human NPY-Y2 signalling – HEK293-CNG cells, membrane potential fluorescence, triplicate, confirmation (AID 1257).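 Further: 0% = DMSO with NPY challenge and 100% = BIIE0246 high control.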 To be noted: HEK293 NPY-Y2 CNG channel, at 2.8 µM, hits give high values. The essentials:
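assay system = NPY-Y2 HEK293-CNG cells | times = NPY exposure 60 min at room temperature | technique = voltage-sensitive dye fluorescence | read-out = 30-min to baseline fluorescence ratio, control-normalized | control set = high BIIE0246, low DMSO | repeats = three replicates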
Broadly, the inhibition is the drop in the measured response relative to a control, in per cent. With `COc1ccc(/C=C/C(=O)NC(=S)NN2CCCCC2c2cccnc2)cc1` (centres undefined), the inhibition is 63.5% (active). `CCOc1ccc(S(=O)(=O)N/N=C(\C)c2ccc(Cl)c(Cl)c2Cl)cc1`: the inhibition is 16%. For `Cc1ccc(NC(=O)CN2CCC3(O)CCCCC3C2c2ccc3c(c2)OCO3)c(C)c1` (centres undefined), the inhibition was 7.05%. Under `CN(C)Cc1ccc(F)cc1Sc1cc(Cl)ccc1Cl` stands 9.81%; under `O=C(CC(O)(C(F)(F)F)C(F)(F)F)Nc1ccc(Cl)c(Cl)c1`, 8.21%. With `O=C(Nc1nnc(SCc2c(Cl)cccc2Cl)s1)C1CCCO1` (centres undefined) the figure was 15.9%. With `CCCCC(O)(CCCC)C(=O)NN(C(=O)CCl)c1ccccc1` the figure was 6.12%; with `CCOc1ccc(C(O)Cn2c(=N)n(CCN3CCCCC3)c3ccccc32)cc1` (centres undefined), 14.8%. As to `CCCCCNC(=O)Cc1ccc(OC)cc1`, the inhibition is -1.6%. `COc1ccc(/C(N)=N/OC(=O)CCCc2ccccc2)cc1`: the inhibition is 8.36%. Under `COc1ccc(-c2nc3ccccc3n2CCC(C)C)cc1OC` stands 7.79%; under `COc1ccc(NC(=O)/C(Cl)=C(/Cl)S(=O)Cc2ccc(C)cc2)cn1` (centres undefined), 60.8% (active). Under `Cc1cccc(OCC(O)Cn2c(=N)n(CCN3CCOCC3)c3ccccc32)c1` (centres undefined) stands 6.36%; under `O=C(Oc1ccccc1)Oc1ccc2c(c1)oc(=O)c1ccccc12`, 6.38%.

For the molecule `Cc1ccccc1OC(=O)Cn1c(C(F)(F)F)nc2ccccc21`, the inhibition is 3.55%. In the case of `N#Cc1ccc(C(c2nnnn2CCc2ccccc2)N2CCCCCC2)cc1` (centres undefined), the inhibition is 7.32%.

`O=C1CC(c2cccc(Cl)c2)CC(O)=C1C=Nc1ccccc1` (centres undefined): the inhibition was 16.5%.

`O=S(=O)(Cc1cc(Sc2ccccc2)nc(-c2ccccc2)n1)c1ccccc1`: the inhibition is 7.19%. Under `Cc1ccc(CCC(=O)Nc2ncc(Cc3cc(Cl)ccc3Cl)s2)o1` stands 28.3% (active).

On to `Cc1cc(C(=O)OCC(=O)N2c3ccccc3NC(=O)C2(C)C)c(C)n1-c1ccccc1`, for which the inhibition is 17.1%. `Cc1cc(C)nc(-n2ncc3c2CC(c2ccc(C(C)C)cc2)CC3=O)n1` (centres undefined): the inhibition is 24.2% (active). With `c1ccc(-c2cc3c(NCC4COc5ccccc5O4)ncnc3s2)cc1` (centres undefined) the figure was 15.2%; with `N=c1n(Cc2ccc(Cl)cc2)c2ccccc2n1CC(O)c1ccco1` (centres undefined), 17.8% (active).

With `CCOC(=O)C(C)Sc1nc2ccccc2c(=O)n1CC1CCCCC1` (centres undefined), the inhibition is 8.48%. In the case of `N#Cc1ccc(N2Cc3ccccc3/C2=N/C(=O)Nc2ccc(Cl)cc2)cc1`, the inhibition is 144% (active).

In the case of `CCCc1nc(SCC(=O)Nc2ccccc2OC)c2c(=O)n(C)c(=O)n(C)c2n1`, the inhibition was 9.29%. Under `COC(=O)c1ccc(CSc2nc3cc(Cl)ccc3o2)cc1` stands 12.9%. Under `C=CCNCCCCOc1ccccc1` stands -1.34%.

Take `Cc1ccccc1N1CCN(CCCOc2ccc3c(C)cc(=O)oc3c2)CC1`: the inhibition is 21.9% (active).

For the molecule `Cc1ccc(C2=NN(C)c3nc4ccccc4n3C2)cc1`, the inhibition is 4.08%. Under `Cc1ccc(S(=O)(=O)N(Cc2ccc(Cl)cc2)c2ccccc2C(=O)NCc2cccnc2)cc1` stands 21.4% (active); under `CC12CN(Cc3ccccc3)CC(C)(CN(Cc3ccccc3)C1)C2=NO`, 10.7%. With `COc1ccc(-c2noc(COc3ccc(Cl)c(C)c3)n2)cc1` the figure was 32.4% (active); with `COc1cccc(-c2ccc(C#N)c(SCC(=O)NCCc3ccc(Cl)cc3)n2)c1`, 23.6% (active).
